# Results of several laboratories.
# Each line is one published result; the experiments were not run side by side.
# Target: Tyrosine-protein kinase Fyn (FYN, Homo sapiens, UniProt P06241)
Structure (SMILES),read-out,technique,tested at,remaining binding [%]
O=C(Nc1c[nH]nc1C(=O)NC1CCNCC1)c1cc(F)cc(F)c1,binding,competition with immobilised ligand,1 µM,100
COc1ncc2cc3ccccc3nc2c1C#N,cell-free assay,competition with immobilised ligand,5 µM,100
CN(CCCC(F)(F)F)c1nccc(-c2cnn3ncccc23)n1,binding,,1 µM,82
CNC(=O)[C@@H]1CC[C@@H](n2c(-c3ccc4cnccc4c3)nc3ccc(C(=O)NCc4cccc(C(N)=O)c4)cc32)C1,binding,competition with immobilised ligand,1 µM,100
O=C(NCCCN1CCOCC1)c1ccc(Nc2ncc(Cl)c(-c3ccc(Cl)s3)n2)cc1,binding,competition with immobilised ligand,1 µM,100
COc1cnc(Nc2cccc(S(N)(=O)=O)c2)nc1N1CCN(c2ccccc2)C(=O)C1,binding,competition with immobilised ligand,1 µM,100
O=C(NCCCN1CCOCC1)c1ccc(Nc2nccc(-c3cc4ccccc4s3)n2)cc1,binding,competition with immobilised ligand,1 µM,94
NS(=O)(=O)c1cc(NC(=O)C2(c3ccccc3Cl)CC2)ccc1Oc1cccc(Cl)c1,cell-free assay,competition with immobilised ligand,1 µM,100
c1cncc(-c2cccc(Nc3nccc(NC4CCCCC4)n3)c2)c1,binding,competition with immobilised ligand,10 µM,45
FC(F)(F)Oc1cccc(-c2cnc3ccc(-c4ccncc4)nn23)c1,cell-free assay,competition with immobilised ligand,5 µM,51
C[C@H](c1ccc(F)cc1)N(Cc1cccc(C(=O)O)c1)C(=O)c1cnc2ccccc2c1,cell-free assay,competition with immobilised ligand,1 µM,63
C[C@H]1CCN(c2nccc(-c3cnn4ncccc34)n2)C1,binding,,1 µM,100
CN(C)CC#Cc1ccc(OCCCc2sc(N3CCc4cccc(C(=O)Nc5nc6ccccc6s5)c4C3)nc2C(=O)O)c(F)c1,cell-free assay,competition with immobilised ligand,1 µM,96
O=C(c1ccc(Nc2ncc(Cl)c(-c3ccc(Cl)s3)n2)cc1)N1CCC(N2CCCC2)CC1,binding,competition with immobilised ligand,1 µM,100
CC(C)CC(=O)N1CCc2nc(-c3ccc(Br)cc3)nc(N(C)Cc3ccccc3)c2C1,cell-free assay,competition with immobilised ligand,0.1 µM,100
N[C@@H]1CCN(c2nccc(-c3cnn4ncccc34)n2)C1,binding,,1 µM,100
O=C(O)[C@@H]1[C@@H](Cn2nnc3ccccc3c2=O)CC[C@H]1C(=O)c1ccc(OCCC2CCOCC2)cc1,cell-free assay,competition with immobilised ligand,1 µM,76
COc1ccnn2ncc(-c3ccnc(N(C)C)n3)c12,binding,,1 µM,100
CCOCCn1cc(C(=O)Nc2ccc(-n3nc(-c4cccnc4)cc3C(F)(F)F)cn2)ccc1=O,cell-free assay,competition with immobilised ligand,1 µM,53
Cc1cnn2ncc(-c3ccnc(N(C)C)n3)c2c1,binding,,1 µM,98
